Activity calls are given as the source filed them. The rule behind the calls is not given here.
Tests used:
A549 [1] = test: Antiproliferative activity against human A549 cells after 72 hrs by MTT assay; format: functional, cell-based
MCF7 = test: Antiproliferative activity against human MCF7 cells after 72 hrs by MTT assay; format: functional, cell-based
PC-3 = test: Antiproliferative activity against human PC3 cells after 72 hrs by MTT assay; format: functional, cell-based
Procedure, shortened: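 Cells grown in MEM with 10% FBS. About 4×10³ cells per well seeded and incubated 24 h at 37 °C, 5% CO₂. Compounds added at indicated final concentrations for 72 h. MTT at 5 µg/mL final for 4 h at 37 °C. Formazan dissolved in DMSO, absorbance read at 492 nm with 630 nm reference. Tested three times; IC50 is the mean of two determinations.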

[2] = biological target: Epidermal growth factor receptor (Homo sapiens, UniProt P00533); test: Inhibition of wild type EGFR (unknown origin) using FAM-labeled peptide substrate after 10 mins by mobility shift assay
[3] = biological target: Epidermal growth factor receptor (Homo sapiens, UniProt P00533, T790M); test: Inhibition of wild type EGFR T790M mutant (unknown origin) using FAM-labeled peptide substrate after 10 mins by mobility shift assay
A549 [4] = test: Induction of apoptosis in human A549 cells assessed as early apoptotic cells at 0.5 uM after 48 hrs by Annexin V-FITC/propidium iodide staining based flow cytometry (reference value: 5.61%); format: functional
A549 [5] = test: Induction of apoptosis in human A549 cells assessed as live cells at 0.5 uM after 48 hrs by Annexin V-FITC/propidium iodide staining based flow cytometry (reference value: 91.81%); format: functional
A549 [6] = test: Induction of apoptosis in human A549 cells assessed as late apoptotic cells at 0.5 uM after 48 hrs by Annexin V-FITC/propidium iodide staining based flow cytometry (reference value: 2.07%); format: functional
A549 [7] = test: Induction of apoptosis in human A549 cells assessed as necrotic cells at 0.5 uM after 48 hrs by Annexin V-FITC/propidium iodide staining based flow cytometry (reference value: 0.51%); format: functional
A549 [8] = test: Induction of apoptosis in human A549 cells at 1.09 uM after 12 hrs by acridine orange staining based fluorescence microscopic method; format: functional, cell-based
Procedure, shortened: (§1)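 A549 cells, grown in MEM with 10% FBS, were exposed to compound for 12 h alongside an untreated control group. They were stained with acridine orange alone and viewed by inverted and fluorescence microscopy. Nuclear colour (green versus red), cell shrinkage, edge clarity, refraction and chromatin condensation were assessed visually.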

A549 [9] = test: Induction of morphological changes in human A549 cells assessed as cell shrinkage at 1.09 uM after 12 hrs by acridine orange staining based fluorescence microscopic method; format: functional; procedure, shortened: as §1
A549 [10] = test: Induction of morphological changes in human A549 cells assessed as chromatin condensation at 1.09 uM after 12 hrs by acridine orange staining based fluorescence microscopic method; format: functional, cell-based; procedure, shortened: as §1

Sequence of Epidermal growth factor receptor (Homo sapiens, UniProt P00533) (P00533 whole entry): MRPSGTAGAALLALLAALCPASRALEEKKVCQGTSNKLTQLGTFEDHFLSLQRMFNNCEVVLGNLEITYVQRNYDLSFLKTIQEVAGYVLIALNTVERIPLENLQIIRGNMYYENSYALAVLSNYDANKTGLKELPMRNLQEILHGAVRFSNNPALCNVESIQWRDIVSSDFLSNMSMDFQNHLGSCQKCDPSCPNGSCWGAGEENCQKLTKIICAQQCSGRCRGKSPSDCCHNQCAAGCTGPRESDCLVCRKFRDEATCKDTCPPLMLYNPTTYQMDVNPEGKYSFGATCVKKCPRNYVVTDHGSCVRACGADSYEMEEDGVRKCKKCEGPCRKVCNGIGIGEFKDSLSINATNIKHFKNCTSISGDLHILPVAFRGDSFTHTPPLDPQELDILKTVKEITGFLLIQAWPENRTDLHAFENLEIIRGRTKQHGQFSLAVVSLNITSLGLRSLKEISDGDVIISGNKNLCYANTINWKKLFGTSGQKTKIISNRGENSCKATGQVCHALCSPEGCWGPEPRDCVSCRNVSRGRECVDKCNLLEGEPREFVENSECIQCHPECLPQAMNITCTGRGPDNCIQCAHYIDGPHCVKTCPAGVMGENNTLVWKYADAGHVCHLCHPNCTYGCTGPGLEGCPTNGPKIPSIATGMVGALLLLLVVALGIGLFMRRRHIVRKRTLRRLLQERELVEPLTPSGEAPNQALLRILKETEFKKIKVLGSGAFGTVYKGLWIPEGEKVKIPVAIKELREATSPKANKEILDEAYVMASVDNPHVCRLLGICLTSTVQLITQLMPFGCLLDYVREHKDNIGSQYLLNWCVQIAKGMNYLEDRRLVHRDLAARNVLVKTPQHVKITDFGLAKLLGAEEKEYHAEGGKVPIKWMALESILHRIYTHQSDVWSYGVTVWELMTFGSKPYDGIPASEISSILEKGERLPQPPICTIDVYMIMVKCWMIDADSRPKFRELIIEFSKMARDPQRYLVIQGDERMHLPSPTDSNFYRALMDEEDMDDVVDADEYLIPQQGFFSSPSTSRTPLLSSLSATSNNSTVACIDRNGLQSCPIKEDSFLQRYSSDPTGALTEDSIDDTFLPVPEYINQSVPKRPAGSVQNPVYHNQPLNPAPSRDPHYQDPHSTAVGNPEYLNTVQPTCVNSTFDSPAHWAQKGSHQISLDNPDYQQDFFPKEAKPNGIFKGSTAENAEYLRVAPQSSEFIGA
Sequence of Epidermal growth factor receptor (Homo sapiens, UniProt P00533, T790M) (P00533 25-1210 T790M limits assumed): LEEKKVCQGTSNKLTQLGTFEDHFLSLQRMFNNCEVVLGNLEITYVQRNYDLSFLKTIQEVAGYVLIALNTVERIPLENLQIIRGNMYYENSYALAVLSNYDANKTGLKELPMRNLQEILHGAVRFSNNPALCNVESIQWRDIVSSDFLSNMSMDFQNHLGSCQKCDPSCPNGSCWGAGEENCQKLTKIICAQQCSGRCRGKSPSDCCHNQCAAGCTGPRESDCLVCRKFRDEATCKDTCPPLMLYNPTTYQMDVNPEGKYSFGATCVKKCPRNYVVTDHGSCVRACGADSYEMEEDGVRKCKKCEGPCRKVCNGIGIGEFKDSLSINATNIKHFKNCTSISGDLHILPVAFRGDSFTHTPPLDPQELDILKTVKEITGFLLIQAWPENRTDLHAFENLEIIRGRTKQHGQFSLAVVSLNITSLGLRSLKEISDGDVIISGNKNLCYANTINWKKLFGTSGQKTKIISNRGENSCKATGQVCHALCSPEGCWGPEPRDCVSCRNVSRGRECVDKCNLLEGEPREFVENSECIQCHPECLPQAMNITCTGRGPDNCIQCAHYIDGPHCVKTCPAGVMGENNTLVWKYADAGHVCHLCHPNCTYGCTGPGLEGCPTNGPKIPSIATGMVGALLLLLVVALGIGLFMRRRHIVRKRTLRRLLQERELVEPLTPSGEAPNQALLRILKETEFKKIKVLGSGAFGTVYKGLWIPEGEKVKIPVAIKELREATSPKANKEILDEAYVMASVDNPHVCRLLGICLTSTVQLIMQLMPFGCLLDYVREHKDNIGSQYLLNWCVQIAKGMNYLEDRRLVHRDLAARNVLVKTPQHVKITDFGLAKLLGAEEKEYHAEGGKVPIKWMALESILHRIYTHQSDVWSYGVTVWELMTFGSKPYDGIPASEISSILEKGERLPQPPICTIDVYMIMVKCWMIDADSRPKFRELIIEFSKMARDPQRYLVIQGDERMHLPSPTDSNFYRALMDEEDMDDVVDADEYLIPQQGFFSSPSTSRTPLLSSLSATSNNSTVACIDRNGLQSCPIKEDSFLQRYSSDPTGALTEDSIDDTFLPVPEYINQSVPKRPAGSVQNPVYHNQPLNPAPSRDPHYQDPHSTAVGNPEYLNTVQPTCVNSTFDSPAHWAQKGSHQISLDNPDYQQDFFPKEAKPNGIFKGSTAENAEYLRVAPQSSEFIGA

- IC50 (A549 [1]; A549, 72 h): 1.09 µM
- IC50 (MCF7; MCF7, 72 h): 1.34 µM
- IC50 (PC-3; PC-3, 72 h): 1.23 µM
- IC50 [2]: 0.005 µM
- IC50 [3]: 0.026 µM
SMILES: CN(C)C/C=C/C(=O)Nc1cc2c(N3CCc4ccccc43)ncnc2cc1O[C@@H]1CCOC1
- Activity (A549 [1]): Dose-dependent effect
- Activity (MCF7): Dose-dependent effect
- Activity (PC-3): Dose-dependent effect
- Activity (A549 [4]): 14.59%
- Activity (A549 [5]): 80.01%
- Activity (A549 [6]): 4.59%
- Activity (A549 [7]): 0.81%
- Activity (A549 [8]): Active
- Activity (A549 [9]): Active
- Activity (A549 [10]): Active
